Results from different studies.
Each line is one published result; the experiments were not run side by side.

| Compound | system | conditions | AUC(0-inf) [µg·h/mL] |
| --- | --- | --- | --- |
| O=C(Nc1ccc(-c2nc(-c3ccc(Cl)cc3)no2)cc1)C1CC(=O)N(Cc2ccco2)C1 (stereo not drawn) | male Wistar rat, brain | intraperitoneal, 10 mg/kg | 12.5 |
| CCc1cc(C(=O)NC)c2nccc(N3CCc4c(cc(Cn5ccnc5)cc4-c4cn(C)nc4C(F)(F)F)C3=O)c2c1 | male Sprague-Dawley rat, plasma | oral, 50 mg/kg, single dose | 11.1 |
| COc1ccc2c(Cc3ccccc3F)c3n(c(=O)c2c1OC)CCc1cc2c(cc1-3)OCO2 | rat, plasma | oral, 5 mg/kg | 7.96 |
| CNC(=O)c1c(C)oc2cc(Oc3ncnc4cc(OC)c(OC)cc34)ccc12 | Sprague-Dawley rat, plasma | oral, 1 mg/kg, single dose | 6.27 |
| COc1cc2c3c(n(CCCN4CCOCC4)c(=O)c2cc1OC)-c1cc2c(cc1C3=O)OCO2 | male Fischer 344 rat, plasma | intravenous, 12 mg/m², single dose | 0.232 |
| C#Cc1cccc(Nc2ncnc3cc(OCCOC)c(OCCOC)cc23)c1 | male Sprague-Dawley rat, plasma | oral, 12 mg/kg, single dose | 9.26 |
| Oc1c(Br)cc(Cl)c2cccnc12 | Sprague-Dawley rat, plasma | intravenous, 2 mg/kg | 1.2 |
| COCCOC(=O)C1=C(C)NC(C)=C(C(=O)OC(C)C)C1c1cccc([N+](=O)[O-])c1 (stereo not drawn) | male Sprague-Dawley rat, plasma | intravenous, 3 mg/kg | 0.573 |
| COc1ccc2c(Cc3ccccc3F)c3[n+](cc2c1OC)CCc1cc2c(cc1-3)OCO2.[Br-] | rat, plasma | intravenous, 5 mg/kg | 0.125 |
| CCc1cc(OC)c2nccc(N3CCc4c(cc(Cn5ccnc5)cc4-c4cn(C)nc4C(F)(F)F)C3=O)c2c1 | male Sprague-Dawley rat, plasma | oral, 50 mg/kg | 10.3 |
| COc1nc(-c2cc(C)c(N[C@@H](C)c3cc(F)cc(F)c3)nn2)ccc1-n1cnc(C)c1 | male Sprague-Dawley rat, plasma | oral, 5 mg/kg, single dose | 31.9 |
| Cc1c(-c2ccccc2)cccc1N1C(=O)c2cc(CN[C@H](C(=O)O)C(C)O)c(OCc3cccc(C#N)c3)cc2C1=O (stereo partly drawn) | Sprague-Dawley rat, plasma | intravenous, 5 mg/kg | 3.26 |
| CCOC(=O)[C@@]12C[C@@H]1[C@@H](n1ccc3c(NC)nc(C#Cc4ccc(Cl)s4)nc31)[C@H](O)[C@@H]2O | male Sprague-Dawley rat, plasma | oral, 10 mg/kg | 0.371 |
| CCc1nc(C(N)=O)c(Nc2ccc(N3CCC(N4CCN(C)CC4)CC3)c(OC)c2)nc1NC1CCOCC1 | male Sprague-Dawley rat, plasma | oral, 10 mg/kg | 11.5 |
| O=C(Nc1cc(F)c(F)c(F)c1)c1ccc(F)c(S(=O)(=O)NCc2cccc(B(O)O)c2)c1 | male Sprague-Dawley rat, plasma | oral, 20 mg/kg | 0.0376 |
